# 14-3-3 Bad inh: disrupts binding of bovine 14-3-3 zeta to phospho-Bad peptide | P63103 | 220,000 tested, 0.71% active | inhibition, % at 21.7 µM | TR-FRET 14-3-3zeta/Dy647-pBad peptide displacement, 1 h;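 active = inhibition above about 70%, limit read from the data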
# NCF1 inh: inhibitors of human p47phox binding; P14598; p47phox/p22phox peptide binding, fluorescence polarization, 2 h; inhibition, % at 24.7 µM; 220,000 tested, 0.53% active; AID 1274
# Target sequence (P14598 whole entry, looked up): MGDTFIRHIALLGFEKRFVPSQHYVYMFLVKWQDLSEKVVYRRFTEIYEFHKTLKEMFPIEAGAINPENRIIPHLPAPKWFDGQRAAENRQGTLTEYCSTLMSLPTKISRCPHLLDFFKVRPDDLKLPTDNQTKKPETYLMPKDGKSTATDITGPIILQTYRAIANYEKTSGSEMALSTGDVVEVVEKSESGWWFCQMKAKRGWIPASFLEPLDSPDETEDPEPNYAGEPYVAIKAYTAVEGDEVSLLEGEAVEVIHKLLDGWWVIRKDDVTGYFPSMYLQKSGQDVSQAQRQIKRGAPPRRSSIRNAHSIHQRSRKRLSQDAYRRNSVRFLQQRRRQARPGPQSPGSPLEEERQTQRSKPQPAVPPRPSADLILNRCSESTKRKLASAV
# RBBP9 inh: blocks human serine hydrolase RBBP9; O75884; recombinant RBBP9, FP-Rh probe fluorescence polarization; inhibition, % at 7.94 µM; 220,000 tested, 0.2% active;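 active = inhibition above the campaign mean of all tested compounds plus 3 SD, cut at about 14% in these data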
# Target sequence (O75884 whole entry, looked up): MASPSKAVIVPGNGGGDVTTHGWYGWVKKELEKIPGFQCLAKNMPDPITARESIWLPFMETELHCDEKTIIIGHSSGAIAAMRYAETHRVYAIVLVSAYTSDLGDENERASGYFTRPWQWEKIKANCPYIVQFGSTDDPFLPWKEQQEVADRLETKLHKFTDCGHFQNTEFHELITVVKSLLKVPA
#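 system = RBBP9 protein | input = RBBP9 at 2.5 µM in dispensed solution, before mixing | measured by = fluorescence polarization (mP), excitation 525 nm, emission 598 nm | incubation = enzyme-compound preincubation 30 min, then probe labeling 45 min, 25 °C | buffer or medium = Tris-NaCl-Pluronic buffer, pH 8.0 | compound = single dose 7.94 µM | also added = FP-Rh probe, 375 nM dispensing solution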
# Wee1 degr inh: blocks degradation of human Wee1 kinase | P30291 | HeLa Luc-Wee1K328M stability, luciferase luminescence; 100% = proteasome inhibitor MG132 effect | reporter increase, % at 5 µM | 220,000 tested, 1.2% active | AID 1321;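 active = activation above the mean of all tested compounds plus 3 SD, set per screening run, cut at about 8.8% in these data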;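 also: cells exposed to compound for 20 h before luminescence read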
# eIF4E-4G inh: inhibitors of eIF4E and eIF4G interaction in translation initiation. AID 782. P63073+Q04637. inhibition, % at 21.7 µM. 220,000 tested, 0.37% active. TR-FRET eIF4E-eIF4GI(517-606) binding, 2 h
# Hits are given with their value; n = inactive; x = no result given; [ ] = another dose, or the depositor's remark. Only some compounds are listed: those with a hit (about 2.8% of all), similar ones and a draw of the others.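 The calls were made as follows, unless noted: active = inhibition above about 30% (limit read from the data); inactive = the rest.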
SMILES,14-3-3 Bad inh,NCF1 inh,RBBP9 inh,Wee1 degr inh,eIF4E-4G inh
COc1ccccc1CN=C1NC(=O)C(CC(=O)Nc2ccc(C(C)=O)cc2)S1 (stereo unspecified),n,n,n,n,n
COc1ccc(C(=O)N/N=C(\c2ccccc2)c2ccccn2)cc1,n,n,n,n,n
CCN(CC(=O)NCc1ccccc1Cl)CC(=O)Nc1c(F)cccc1F,n,n,n,9.5,n
COc1ccc(NC(=O)Cc2nnc(N)s2)cc1,n,n,n,n,n
NS(=O)(=O)c1ccccc1,n,n,n,14.3,n
CC(C)(C)OC(=O)NCCNC(=O)c1cccs1,n,n,n,n,n
CCN(CC)CCN(CC(=O)N(C1CCCCC1)C1CCCCC1)C(=O)c1ccco1,n,n,n,n,n
COc1cccc(/C=N/NC(=O)c2cc3c(OC)cccc3[nH]2)c1OC,n,n,n,n,n
Cc1ccc2nc(N3CCN(c4cccc(C)c4C)CC3)c3nnnn3c2c1,n,n,n,10.4,n
Cc1cc(Br)ccc1SCC(=O)OCC(=O)NC1CC1,n,n,n,10,n
CCOc1ccc(C2=Nn3cnnc3SC2)cc1,n,n,n,n,n
O=C(Nc1nnc(C(F)(F)F)s1)c1ccc(Br)s1,n,n,n,9.8,n
Cc1ccccc1OCC(=O)Nc1ccc2c(c1)OCO2,n,n,n,n,n
Cc1ccc(-n2c(-c3ccc(Cl)cc3)c[n+]3c2CCC3)cc1,n,n,n,n,94.2
COc1ccc(C(=O)N2CCC(c3ccccc3)CC2)c(OC)c1OC,n,n,n,n,n
CCCCOc1ccc(-c2nc(-c3cccnc3)no2)cc1,160.4[fluorescence artefact?],n,n,n,n
CCc1ccc2oc(-c3cc(N)ccc3O)nc2c1,n,n,n,9.5,n
O=Cc1ccc(Oc2cnccn2)cc1,n,n,n,n,n
COc1ccc(OC)c(S(=O)(=O)N2CCN(c3c(C)cccc3C)CC2)c1,n,n,n,n,73
CCCC(=O)c1c(NCCO)cc(C)oc1=O,n,n,n,8.9,n
O=C1c2cccc3cccc(c23)C(=O)N1CCN1CCN(C(=S)Nc2ccc(Cl)cc2)CC1,n,32,n,n,n
CCCOc1ccc(N)cc1N,92[fluorescence artefact?],n,n,n,n
COc1ccccc1C(=O)N1CCC(N2CCN(c3ccccc3)CC2)CC1,n,n,n,n,n
Cc1cc(C)c2c(=O)n(CC(=O)Nc3ccc(Br)c(C)c3)sc2n1,n,n,n,n,n
COC(=O)c1ccccc1Oc1ccc(NC(=O)CCCl)cc1,n,n,n,n,n
SMILES,14-3-3 Bad inh,NCF1 inh,RBBP9 inh,Wee1 degr inh,eIF4E-4G inh
O=c1[nH]c(-c2ccccc2Cl)nc2c1sc(=S)n2-c1ccccc1,71,n,n,n,n
CCOc1ccc(/C=C2/SC(=S)N(C(C(=O)O)c3ccccc3)C2=O)cc1OCC (stereo unspecified),n,n,n,17,n
O=C(Cc1ccc(Cl)cc1)Nc1ccc(NC(=O)c2cccs2)cc1,n,n,n,9.7,n
N#Cc1ccc(CSC2=NCCN2)cc1,n,n,n,9.8,n
Cc1ccc(-n2c(C)nn(CC#N)c2=O)cc1,87,n,n,n,n
CCOC(=O)c1c(C)[nH]c(C)c1C(=O)COC(=O)c1ccc(OC)c(OC)c1,n,n,n,n,n
O=C(Nc1ccc(O)c(-c2nc3ccccc3o2)c1)C1(c2ccccc2)CCCC1,n,n,n,n,n
COc1ccc(C(=O)NNC(=O)CSc2ccccc2)cc1,n,x,n,n,n
CC1=C(C(=O)N2CCOCC2)C(c2c(F)cccc2F)NC(=O)N1 (stereo unspecified),n,n,n,n,n
O=C1NCC2=C1C(c1ccc(Br)cc1)Nc1ccccc1N2 (stereo unspecified),n,n,n,9.6,n
CC(C)(C)c1cc(CN2CCCC(O)C2)c(O)c(C(C)(C)C)c1 (stereo unspecified),73,n,n,n,n
COc1ccccc1C(=O)NCc1ccccc1,n,n,n,n,n
Cc1c(C(=O)Nc2ccccc2)cn2c(nc3ccccc32)c1C#N,n,n,n,n,n
CC(C)Oc1cccc(C(=O)NC2=NCCS2)c1,79.7,n,n,n,n
Oc1ccccc1CNc1ccc2c(c1)OCCO2,n,n,n,n,n
CCOC(=O)c1c(NC(=O)CCC(=O)O)sc2c1CC(C)(C)OC2,n,n,n,n,n
CC(C)CC(=O)N1CCC(N2CCN(c3ccccc3)CC2)CC1,n,n,n,n,50
Cc1ccc(NC(=O)NC2(C(=O)NCc3ccccc3)CCCCC2)cc1,n,n,n,n,n
O=C(NCCCN1CCOCC1)C(=O)N/N=C/c1ccccc1Cl,n,n,n,n,n
Cc1ccc(C(=O)N/N=C\c2ccccc2[N+](=O)[O-])cn1,n,n,n,11,n
O=C(Nc1ccccc1Cl)Nc1ccccc1Cl,n,n,n,n,n
Cc1cc(C)nc(NC(=O)CSc2ccccn2)n1,n,n,n,17,n
CCn1cc(/C=N/NC(=O)COc2cccc3cccnc23)c2ccccc21,80[fluorescence artefact?],41,n,n,n
CCNc1nc(NC(C)C)nc(Oc2ccc(OCCOc3ccccc3)nn2)n1,n,n,n,n,57
Cc1cccc(C)c1NC(=O)CN(C)C(=O)C(c1ccccc1)c1ccccc1,n,n,n,n,n
SMILES,14-3-3 Bad inh,NCF1 inh,RBBP9 inh,Wee1 degr inh,eIF4E-4G inh
Cc1nn(Cc2ccccc2)c(C)c1N,n,n,n,n,n
CCCCN(C(=O)Cc1cccs1)c1nnc(-c2cccnc2)s1,71,n,n,n,n
CNC(=O)COC(=O)c1ccc(-c2nc3ccccc3s2)s1,n,n,n,n,n
O=C1CC2(CCCC2)CC(=O)N1c1ccccc1,n,n,n,n,n
CC1CCCCC1NCC(=O)Nc1ccccc1-c1ccccc1 (stereo unspecified),71,n,n,n,n
Cc1c(CN(C)C(=O)c2nn(C)cc2[N+](=O)[O-])cnn1C,n,n,n,n,n
